This is an account of results in ChEMBL document CHEMBL1629608, “Variations in amino acid composition of antisense peptide-phosphorodiamidate morpholino oligomer affect potency against Escherichia coli in vitro and in vivo” (Antimicrob Agents Chemother, 2009).

The structures appear in SMILES notation. In brackets after ≈: the same amount, converted by molar mass. Activity calls are given as the source filed them. The calls are words filed in the database; no cut-off is given here.

A short description of series [1]: Toxicity in Escherichia coli K-12 W3110 infected ip dosed mouse. The class given is organism-based. The conditions noted are these: in vivo. The gist of the method:
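E. coli K-12 W3110 was grown in LB broth for the inoculum and injected intraperitoneally into groups of 3–7 mice. Conjugates were given ip at 15 min and 12 h postinfection (10–300 μg per dose), with water or scrambled-sequence conjugate as controls. Blood drawn at 2, 6, 12, 24 and 48 h was diluted and plated on LB for CFU counts. Survival was followed by Kaplan-Meier, and log CFU was compared by ANOVA with Tukey-Kramer.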

A further series concerns Rattus norvegicus. Kind of series: Toxicity in rat at 150 mg/kg, ip. As to conditions: in vivo.
The test system of series [2] is Escherichia coli. Kind of series: Antibacterial activity against Escherichia coli K-12 W3110 infected in mouse assessed as reduction of bacterial level in blood at 300 ug, ip administered 15 mins and 12 hrs postinfection measured after 12 hrs post dose relative to control. Format: functional, K-12 substr. W3110. The essentials:
(§1)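 Mice in groups of 3–7 were infected intraperitoneally with E. coli W3110 from an LB culture. They were dosed ip with 10–300 μg per dose at 15 min and 12 h postinfection. Controls were water or scrambled-sequence PPMO. Blood was taken at 2, 6, 12, 24 and 48 h, diluted and plated on LB for CFU/ml. Log CFU was compared by one-way ANOVA with Tukey-Kramer; mean ± SD.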

The subject of series [3] is Escherichia coli. Description: Antibacterial activity against Escherichia coli K-12 W3110 infected in mouse assessed as reduction of bacterial level in blood at 300 ug, ip administered 15 mins and 12 hrs postinfection measured after 2 hrs post dose relative to control. Format: functional, K-12 substr. W3110. The essentials: as §1
The test system of series [4] is Escherichia coli. Kind of series: Antibacterial activity against Escherichia coli K-12 W3110 infected in mouse assessed as reduction of bacterial level in blood at 300 ug, ip administered 15 mins and 12 hrs postinfection measured after 6 hrs post dose relative to control. Format: functional, K-12 substr. W3110. The essentials:
as §1

For series [5], the system named is Escherichia coli. Kind of series: Antibacterial activity against Escherichia coli K-12 W3110 by microdilution method. The class given is functional. As to conditions: K-12 substr. W3110.
The test system of another series is Mus musculus. Description: Toxicity in Escherichia coli K-12 W3110 infected mouse at 15 mg/kg, ip. As to conditions: in vivo. Details: dose 15 mg/kg, route intraperitoneal. Format: organism-based. The essentials:
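Mice in groups of 3–7 were infected intraperitoneally with E. coli W3110 from an LB culture. They were treated ip at 15 min and 12 h postinfection with 10, 30, 100 or 300 μg per dose; 300 μg is noted as ~15 mg/kg. Controls were water or scrambled-sequence PPMO. Survival was followed to 48 h and analysed by the Kaplan-Meier method.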

The test system of series [6] is Escherichia coli. Description: Antibacterial activity against Escherichia coli K-12 W3110 infected in mouse assessed as reduction of bacterial level in blood at 100 ug, ip administered 15 mins and 12 hrs postinfection measured after 2 hrs post dose relative to control. The conditions noted are these: K-12 substr. W3110. The class given is functional, organism-based. The gist of the method:
as §1

Series [7] has as its system Escherichia coli. Kind of series: Antibacterial activity against Escherichia coli K-12 W3110 infected in ip dosed mouse assessed as reduction of bacterial level in blood administered 15 mins and 12 hrs postinfection. The class given is functional. The conditions noted are these: K-12 substr. W3110, Blood. The essentials:
as §1

Series [8] in a line: Therapeutic index, ratio of LD50 for Escherichia coli K-12 W3110 infected mouse to ED50 for Escherichia coli K-12 W3110. As to conditions: read-out: Ratio LD50/ED50.
The subject of series [9] is Escherichia coli. Description: Antibacterial activity against Escherichia coli K-12 W3110 infected in mouse assessed as reduction of bacterial level in blood at 10 to 30 ug, ip administered 15 mins and 12 hrs postinfection measured after 2 hrs post dose relative to control. Format: functional, organism-based. As to conditions: K-12 substr. W3110. The essentials: as §1

As for `Cc1cn([C@H]2CNC[C@@H](COP(=O)(N(C)C)N3C[C@@H](COP(=O)(N(C)C)N4C[C@@H](COP(=O)(N(C)C)N5C[C@@H](COP(=O)(N(C)C)N6C[C@@H](COP(=O)(N(C)C)N7C[C@@H](COP(=O)(N(C)C)N8C[C@@H](COP(=O)(N(C)C)N9C[C@@H](COP(=O)(N(C)C)N%10C[C@@H](COP(=O)(N(C)C)N%11C[C@@H](COP(=O)(N(C)C)N%12C[C@@H](COP(=O)(N(C)C)N%13CCN(C(=O)CCNC(=O)CCCCCNC(=O)[C@H](CCCNC(=N)N)NC(=O)[C@H](Cc%14ccccc%14)NC(=O)[C@H](CCCNC(=N)N)NC(=O)[C@H](CCCNC(=N)N)NC(=O)NC(=O)[C@H](Cc%14ccccc%14)NC(=O)[C@H](CCCNC(=N)N)NC(=O)[C@H](CCCNC(=N)N)NC(=O)NC(=O)[C@H](Cc%14ccccc%14)NC(=O)[C@H](CCCNC(=N)N)NC(=O)[C@H](CCCNC(=N)N)NC(=O)NC(=O)[C@H](Cc%14ccccc%14)NC(=O)[C@@H](N)CCCNC(=N)N)CC%13)O[C@@H](n%13cc(C)c(=O)[nH]c%13=O)C%12)O[C@@H](n%12ccc(N)nc%12=O)C%11)O[C@@H](n%11cc(C)c(=O)[nH]c%11=O)C%10)O[C@@H](n%10ccc(N)nc%10=O)C9)O[C@@H](n9cnc%10c(N)ncnc%109)C8)O[C@@H](n8cnc9c(=O)[nH]c(N)nc98)C7)O[C@@H](n7cnc8c(N)ncnc87)C6)O[C@@H](n6cc(C)c(=O)[nH]c6=O)C5)O[C@@H](n5cnc6c(=O)[nH]c(N)nc65)C4)O[C@@H](n4cnc5c(=O)[nH]c(N)nc54)C3)O2)c(=O)[nH]c1=O` (some centres not stated), in series [1], the LD50 – broadly, the dose expected to kill half of the subjects tested – was found to be 210 mg/kg. Also, the Activity result in the series with Rattus norvegicus is given as “Toxic”.

For the compound `Cc1cn([C@H]2CN(P(=O)(OC[C@@H]3CN(P(=O)(OC[C@@H]4CN(P(=O)(OC[C@@H]5CN(P(=O)(OC[C@@H]6CN(P(=O)(OC[C@@H]7CN(P(=O)(OC[C@@H]8CN(P(=O)(OC[C@@H]9CN(P(=O)(OC[C@@H]%10CNC[C@H](n%11cnc%12c(=O)[nH]c(N)nc%12%11)O%10)N(C)C)C[C@H](n%10cc(C)c(=O)[nH]c%10=O)O9)N(C)C)C[C@H](n9cnc%10c(=O)[nH]c(N)nc%109)O8)N(C)C)C[C@H](n8cnc9c(N)ncnc98)O7)N(C)C)C[C@H](n7cc(C)c(=O)[nH]c7=O)O6)N(C)C)C[C@H](n6cnc7c(N)ncnc76)O5)N(C)C)C[C@H](n5cnc6c(=O)[nH]c(N)nc65)O4)N(C)C)C[C@H](n4ccc(N)nc4=O)O3)N(C)C)C[C@@H](COP(=O)(N(C)C)N3C[C@@H](COP(=O)(N(C)C)N4C[C@@H](COP(=O)(N(C)C)N5CCN(C(=O)CCNC(=O)CCCCCNC(=O)[C@H](CCCNC(=N)N)NC(=O)[C@H](Cc6ccccc6)NC(=O)[C@H](CCCNC(=N)N)NC(=O)[C@H](CCCNC(=N)N)NC(=O)NC(=O)[C@H](Cc6ccccc6)NC(=O)[C@H](CCCNC(=N)N)NC(=O)[C@H](CCCNC(=N)N)NC(=O)NC(=O)[C@H](Cc6ccccc6)NC(=O)[C@H](CCCNC(=N)N)NC(=O)[C@H](CCCNC(=N)N)NC(=O)NC(=O)[C@H](Cc6ccccc6)NC(=O)[C@@H](N)CCCNC(=N)N)CC5)O[C@@H](n5ccc(N)nc5=O)C4)O[C@@H](n4cc(C)c(=O)[nH]c4=O)C3)O2)c(=O)[nH]c1=O` (some centres not stated), the log10cfu in the series with Escherichia coli [2], in the series on Escherichia coli [3] and in the series with Escherichia coli [4] was 2 in each case. The MIC (commonly the least concentration at which growth counts as inhibited) in the series with Escherichia coli [5] was determined as 0.625 µM (≈ 3.71 µg/mL). The compound also returned an LD50 in [1] of 300 mg/kg. Further, in the series on Mus musculus, the Activity result is given as “Non-toxic”. The result with Escherichia coli [6] was Active. Also, the ED50 (in general, the midpoint of the dose-response relation) in the series with Escherichia coli [7] came to 1.5 mg/kg. In addition, the selectivity ratio in [8] turned out to be 200. Further, the result in the series with Escherichia coli [9] was inactive.
